This note sets out measurements from ChEMBL document CHEMBL3632540, “Ynamide Click chemistry in development of triazole VEGFR2 TK modulators” (Eur J Med Chem, 2015).

Assay [1] has as its target Vascular endothelial growth factor receptor 2 (Homo sapiens, UniProt P35968). Briefly: Inhibition of GST-tagged human recombinant VEGFR2 kinase expressed in Sf9 insect cells by radiometric protein kinase assay. The procedure, abridged:
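Human VEGFR2 kinase made as GST fusion in Sf9 cells, purified on GSH-agarose, purity checked by SDS-PAGE/silver stain, identity confirmed by mass spectrometry.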

Assay [2] is described as follows: Cytotoxicity against human HuH7 cells incubated for 72 hrs by SRB assay. Format: functional, cell-based, Huh-7. The method in brief: (§1)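 HCC lines kept in DMEM with 10% FBS, L-glutamine, nonessential amino acids and penicillin/streptomycin at 37 °C, 5% CO2, STR-authenticated. Seeded at 2000 cells/well (Huh7) or 1000 cells/well (Mahlavu); serial dilutions added 24 h later, DMSO control. After 72 h, TCA-fixed, SRB-stained, dye solubilized in 10 mM Tris base, A515 read. Triplicates, normalized to DMSO.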
(In SRB staining, fixed cells bind dye roughly in proportion to their protein.)

A short description of assay [3]: Cytotoxicity against human Mahlavu cells incubated for 72 hrs by SRB assay. The class given is functional, cell-based. The procedure, abridged:
as §1

Setting [4] is: Homo sapiens, Huh-7, 72 h, read-out: IC50.

The structures appear in SMILES notation. Where only a bound is given, the exact number is not on record here.

Chain of Vascular endothelial growth factor receptor 2 (P35968 whole entry, the tested form may be a part): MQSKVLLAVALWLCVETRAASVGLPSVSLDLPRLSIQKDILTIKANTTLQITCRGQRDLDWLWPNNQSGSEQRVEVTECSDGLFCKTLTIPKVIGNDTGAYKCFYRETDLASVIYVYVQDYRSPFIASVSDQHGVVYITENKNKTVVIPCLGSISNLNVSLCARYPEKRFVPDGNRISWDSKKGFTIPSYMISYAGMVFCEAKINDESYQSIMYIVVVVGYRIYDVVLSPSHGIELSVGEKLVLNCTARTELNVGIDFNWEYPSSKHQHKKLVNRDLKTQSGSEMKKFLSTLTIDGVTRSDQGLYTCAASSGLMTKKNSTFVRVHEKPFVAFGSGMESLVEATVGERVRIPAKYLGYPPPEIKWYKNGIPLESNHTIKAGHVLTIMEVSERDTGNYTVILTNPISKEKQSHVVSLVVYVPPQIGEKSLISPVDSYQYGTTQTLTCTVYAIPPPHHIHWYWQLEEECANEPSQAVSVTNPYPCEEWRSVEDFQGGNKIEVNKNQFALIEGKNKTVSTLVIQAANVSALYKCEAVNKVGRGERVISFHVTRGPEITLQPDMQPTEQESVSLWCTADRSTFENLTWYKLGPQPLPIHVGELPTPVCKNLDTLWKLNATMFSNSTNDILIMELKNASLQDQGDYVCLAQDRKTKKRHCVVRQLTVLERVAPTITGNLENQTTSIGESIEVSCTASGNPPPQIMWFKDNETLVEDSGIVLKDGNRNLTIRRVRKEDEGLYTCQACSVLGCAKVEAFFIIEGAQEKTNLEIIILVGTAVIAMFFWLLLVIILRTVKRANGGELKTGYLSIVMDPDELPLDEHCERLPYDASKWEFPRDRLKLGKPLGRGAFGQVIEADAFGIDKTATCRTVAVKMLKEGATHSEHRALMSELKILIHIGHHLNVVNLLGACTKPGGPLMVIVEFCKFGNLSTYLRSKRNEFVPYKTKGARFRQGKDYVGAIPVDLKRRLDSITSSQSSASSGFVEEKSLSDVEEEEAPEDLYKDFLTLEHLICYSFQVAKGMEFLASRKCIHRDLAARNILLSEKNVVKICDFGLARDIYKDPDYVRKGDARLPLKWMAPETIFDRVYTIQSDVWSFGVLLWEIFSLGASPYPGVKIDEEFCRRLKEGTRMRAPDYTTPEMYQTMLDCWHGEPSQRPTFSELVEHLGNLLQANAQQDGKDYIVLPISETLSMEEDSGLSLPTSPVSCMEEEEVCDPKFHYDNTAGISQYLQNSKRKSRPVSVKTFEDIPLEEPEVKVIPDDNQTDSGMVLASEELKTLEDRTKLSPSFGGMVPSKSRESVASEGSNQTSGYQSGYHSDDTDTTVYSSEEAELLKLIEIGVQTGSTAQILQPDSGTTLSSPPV

The IC50 is the concentration at which inhibition is half-maximal. As for `CCS(=O)(=O)c1ccc(OC)c(Nc2cn(-c3ccc(O)c(-c4cc[nH]c4)c3)nn2)c1`, the IC50 in assay [1] (read-out: IC50) came to 40.1 µM; in assay [2] (setting [4]) it was 18.6 µM; in assay [3] it was 11.9 µM.
Turning to `CCS(=O)(=O)c1ccc(OC)c(Nc2cn(-c3ccc(NC(N)=O)c(-c4cccc5ccccc45)c3)nn2)c1`, the IC50 is above 100 µM in assay [1] (read-out: IC50), “Not Active” in assay [2] (huh-7) and 27.9 µM in assay [3].
On to `CCS(=O)(=O)c1ccc(OC)c(Nc2cn(-c3ccc(O)c(-c4ccccn4)c3)nn2)c1`, for which the IC50 was 6.96 µM in assay [1] (read-out: IC50), 17.7 µM in assay [2] (setting [4]) and 13.8 µM in assay [3].
As for `CCS(=O)(=O)c1ccc(OC)c(Nc2cn(-c3cc(-c4ccccc4)nc(-c4ccccc4)n3)nn2)c1`, the IC50 entry in assay [1] (sf9) is recorded as “Not Active”.
The same measure, in the same setting: to `CCS(=O)(=O)c1ccc(OC)c(Nc2cn(-c3ccc(O)c(-c4cccnc4)c3)nn2)c1` belongs “Not Active”.
Turning to `CCS(=O)(=O)c1ccc(OC)c(Nc2cn(-c3cccc(-c4cccnc4)c3)nn2)c1`, the concentration for half-maximal inhibition (IC50) in assay [1] (read-out: IC50) is above 100 µM; in assay [2] (setting [4]), 12.8 µM; in assay [3], 11.8 µM.
`CCS(=O)(=O)c1ccc(OC)c(Nc2cn(-c3cccc(-c4ccccn4)c3)nn2)c1`: in assay [1] (read-out: IC50), the IC50 is 42 µM.
